In the library only some 3% were active in any assay of this set; here they are far more common.
TRPC6 inh: mouse TRPC6 channel inhibition; B-score at 10 µM; AID 2553; 1.1% of 310,000 active; Q61143; HEK293-TRPC6, membrane potential dye, ACh-evoked depolarization; hits give low values;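 active = B-score under library mean minus 3 SD, initial fluorescence not abnormally high, positive integrated signal ratio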;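 also: B-score derived from integrated fluorescence ratio over the kinetic read; more negative B-score means stronger inhibition of depolarization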
TRPC4 PAM: TRPC4 (mouse) allosteric potentiation; Q9QUQ5; HEK293 TRPC4beta/mu-opioid, DAMGO EC20, Fluo-4 Ca2+ flux; hits give high values; B-score at 10 µM; 0.42% of 310,000 active; AID 2227;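 active = B-score of calcium response area above 5 SD of library B-scores, with initial fluorescence ratio within 5 SD of library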;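 also: B-score of integrated fluorescence ratio over time as area under calcium response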
TRPC4 inh: blocks the mouse TRPC4 cation channel | HEK293 TRPC4beta/mu-opioid, DAMGO-evoked Fluo4 calcium flux; hits give low values | B-score at 10 µM | 0.39% of 300,000 active | AID 2247;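 active = B-score over 3 SD under the library average, no early fluorescence shift, positive overall ratio signal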
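test system = HEK293 cells with stable TRPC4beta plus mu-opioid receptor expression | detection = Fluo4 Ca2+ flux fluorescence | read-out = integrated fluorescence ratio relative to baseline, converted to per-well B score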
TRPC6 activator: activators of mouse TRPC6 channel; Q61143; HEK293-TRPC6 membrane potential dye fluorescence; hits give high values; B-score at 10 µM; 0.13% of 310,000 active; AID 2550;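 active = B-score of the integrated fluorescence ratio above library mean plus 3 SD, and starting fluorescence ratio within library mean plus 5 SD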;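 also: higher score means more depolarization so channel activation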
TRPC4 act: opens the mouse TRPC4 cation channel; Q9QUQ5; HEK293 TRPC4beta/mu-opioid, Fluo4 calcium fluorescence; hits give high values; B-score at 10 µM; 0.49% of 310,000 active; AID 2237;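 active = B-score above 5 SD of library B-scores, and initial fluorescence ratio not above library mean plus 5 SD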;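 also: positive B-score marks a calcium rise read as TRPC4 activation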
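Material: TRPC4beta and mu-opioid receptor HEK293 stable cells | Incubation: 45 min room-temperature Fluo4 loading, 110 s read | Detection: Kinetic Fluo4 calcium fluorescence | Measure: Integrated baseline-normalised fluorescence ratio, converted to per-well B score | Benchmarks: Low control buffer alone, high control maximal DAMGO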
Kir21 block: Kir2.1 (mouse) channel inhibition; P35561; HEK293-Kir2.1, FluxOR thallium flux fluorescence; hits give low values; B-score at 10 µM; 0.85% of 310,000 active; AID 1672;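 active = fluorescence ratio B-score at or below minus 3 SD of library scores, with starting-brightness B-score within 2 SD, cut at about -4.2 in these data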;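 also: channel flux triggered by added potassium and thallium sulfate stimulus; B-score of peak minus minimum fluorescence over baseline after thallium stimulus; more negative B-score means stronger Kir2.1 block with less thallium influx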
Target sequence (P35561 whole entry, looked up): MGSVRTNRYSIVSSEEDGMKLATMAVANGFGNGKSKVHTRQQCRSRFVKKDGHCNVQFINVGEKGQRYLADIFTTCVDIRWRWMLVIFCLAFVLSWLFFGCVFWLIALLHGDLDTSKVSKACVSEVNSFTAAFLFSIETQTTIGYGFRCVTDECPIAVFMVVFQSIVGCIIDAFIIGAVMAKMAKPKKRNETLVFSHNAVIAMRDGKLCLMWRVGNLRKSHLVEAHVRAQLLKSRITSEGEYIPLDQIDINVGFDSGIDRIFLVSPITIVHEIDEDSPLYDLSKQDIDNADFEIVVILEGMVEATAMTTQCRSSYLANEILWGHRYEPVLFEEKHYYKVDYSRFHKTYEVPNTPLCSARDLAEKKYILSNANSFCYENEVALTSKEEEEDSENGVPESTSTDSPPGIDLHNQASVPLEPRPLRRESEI
* = called active by the depositor; i = inactive.

SMILES	TRPC6 inh	TRPC4 PAM	TRPC4 inh	TRPC6 activator	TRPC4 act	Kir21 block
Cc1ccc(C(=O)NCC(=O)N2CCCC(C(F)(F)F)C2)s1 (stereo not drawn)	i	i	i	i	i	-0.42
Cn1c(-c2ccccc2)cnc1NCc1ccccc1	i	i	-6*	i	i	-0.05
CCOC(=O)c1cc2c(=O)n3ccccc3nc2n(Cc2ccco2)c1=NC(=O)c1cccnc1	i	11*	i	i	i	-4.31
COc1ccccc1CNC(=O)COc1ccc(S(=O)(=O)N2CCCC2)cc1	i	i	i	i	i	-1.05
Cc1ccc(NS(=O)(=O)c2cc(C(=O)N3CCc4ccccc4C3)ccc2Cl)cc1	i	28*	i	i	i	0.51
CCC(=O)N1CCc2cc(Br)cc(S(=O)(=O)NCCCN(CC)Cc3ccccc3)c21	i	i	i	i	148*	0.12
CN(C)CCCOc1ccc2c(c1)Sc1ccccc1CC2=O	i	i	i	i	i	-4.23*
COc1ccc(C(CNC(=O)c2oc3c(Cl)cccc3c2C)N2CCCC2)cc1 (stereo not drawn)	i	i	i	i	i	-0.68
COc1ccc(OC)c(N2CC(O)(c3ccccc3)[N+]3=C2SCCC3)c1 (stereo not drawn)	i	i	i	i	i	-1.16
Cc1ccc2c(CN(C)Cc3cccc(Cl)c3)cc(=O)oc2c1C	i	11*	i	i	i	0.04
COc1ccc(CCN2CCCn3c2nc2c3c(=O)[nH]c(=O)n2C)cc1OC	i	i	i	i	i	0
CSCCCN1CCC(n2nccc2NC(=O)CCCc2ccccc2)CC1	i	i	i	i	i	0.76
O=C(CSc1ccc([N+](=O)[O-])cn1)Nc1cc(C(F)(F)F)ccc1N1CCOCC1	i	i	i	i	i	1.95
COc1ccc2cnn(CCOc3cc(C)ccc3C(C)C)c(=O)c2c1OC	i	i	i	i	i	-4.75*
Cn1c(CC(=O)Nc2ccc(Cl)cc2)nnc1SCC(=O)N1CCOCC1	i	i	i	i	i	0.82
O=C1Cc2ccccc2Sc2c(OCCN3CCCCC3)cccc21	i	i	i	i	i	-7.73*
CC(C)(CNC(=O)c1cccc(NS(=O)(=O)c2ccc(Br)cc2)c1)N1CCOCC1	i	i	i	i	i	-1.56
Cc1ccc(OCC(=O)NNC(=O)C2CSC3(C)CCC(=O)N23)cc1 (stereo not drawn)	i	i	i	i	i	0.73
CCn1c(=N)n(CC(=O)c2ccc(Br)s2)c2ccccc21	i	i	-6*	i	i	-0.67
Cc1ccc(C)c2[nH]c(=O)c(CN(CCN3CCOCC3)Cc3nnnn3CC3CCCO3)cc12 (stereo not drawn)	i	i	i	i	i	-0.64
CN(C)CCNc1ccc(Cl)cc1[N+](=O)[O-]	i	21*	i	i	i	1.56
CCOc1ccc(CCNC(=O)CSC(=S)N2CCCC2)cc1OCC	i	i	i	i	i	-1.79
CCn1c(SCC(=O)N/N=C/c2cccs2)nc2ccccc21	i	i	i	i	i	-4.84*
Cc1ccc(C)c2[nH]c(=O)c(CN(Cc3nnnn3C3CCCCC3)CC3CCCO3)cc12 (stereo not drawn)	i	i	-6*	i	i	0.01
Cc1ccc(/C=N/NC(=O)NC2CCCCC2)o1	i	72*	i	i	i	-0.04
CC1(c2ccccc2)CC(C)(C)N(C(=O)C2CCCO2)c2ccccc21 (stereo not drawn)	i	i	-7*	i	i	-2.85
CCN=C1S/C(=C\c2ccc(O)c(OCC)c2)C(=O)N1CC	i	i	i	i	i	-5.73*
COc1ccc(CCNC(=O)C2CC2)cc1OC	i	i	i	i	i	0.03

Bioassay records from PubChem BioAssay.
